Reference: ChEMBL document CHEMBL1122273, “5-sulfamoylorthanilic acids, a sulfonamide series with salidiuretic activity” (J Med Chem, 1983)

Assays:
Canis familiaris [1] = assay: Saluretic activity in the dog measured as concentration of Na+ in urinary excretion (2 animals/dose) at a dose of 0.1 mg/Kg, perorally; type: functional, Canis lupus familiaris, Urine
Method in brief: (§1)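 Male beagles trained to rest on a table and to accept stomach tube and catheter. Food withdrawn 24 h before, tap water ad libitum. Bladder emptied by catheter, then 20 mL/kg tap water by stomach tube. Catheterized hourly up to 8 h with 4 mL/kg water orally each time; first 2 h urine served as control. Oral dosing after second catheterization. Pooled 1–6 h urine; Na⁺/K⁺ by flame photometry, Cl⁻ argentometrically.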

Canis familiaris [2] = assay: sodium excretion collected at 1-24 hr time after oral administration in dog (four animals per dose) at dose 1.56 mg/kg.; type: functional, Canis lupus familiaris
Method in brief: (§2)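 Trained male beagles, four per dose, fasted 24 h with tap water ad libitum. After bladder emptying, given 20 mL/kg tap water by stomach tube, then 4 mL/kg at each hourly catheterization; 2 h control collection, then oral dosing. Urine volume and Na⁺ (flame photometry) reported for 1–6, 7–24 and 1–24 h post-dose periods.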

[3] = It is the ratio, measured as saluretic activity in the dog as concentration of Cl- in urinary excretion (dose 12.5 mg/kg, p.o.) to that of (Na+)+(K+); type: functional, Urine; details: route oral
Method in brief: (§3)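 Trained male beagles, fasted 24 h with tap water ad libitum. Bladder emptied by catheter, then 20 mL/kg tap water by stomach tube, with 4 mL/kg water at each hourly catheterization up to 8 h. The first 2 h of urine served as control. Oral dosing came after the second catheterization, and 1–6 h urine was pooled. Na⁺ and K⁺ were measured by flame photometry, Cl⁻ argentometrically, in mequiv/kg.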

Canis familiaris [4] = assay: sodium excretion collected at 1-24 h time after oral administration in dog (four animals per dose) at dose 6.25 mg/kg.; type: functional, Canis lupus familiaris; method in brief: as §2
Canis familiaris [5] = assay: sodium excretion collected at 1-6 hr time after oral administration in dog (four animals per dose) at dose 6.25 mg/kg.; type: functional, Canis lupus familiaris; method in brief: as §2
[6] = It is the ratio, measured as saluretic activity in the dog as concentration of Cl- in urinary excretion (dose 0.4 mg/Kg, perorally) to that of (Na++K+); type: functional, Urine; method in brief: as §3
Rattus norvegicus [7] = organism: Rattus norvegicus; assay: Effect on inulin U/P ratio in rats in comparison to furosemide activity
[8] = It is the ratio, measured as saluretic activity in the dog as concentration of Na+ in urinary excretion (dose 1.56 mg/Kg, perorally) to that of K; type: functional, Urine; method in brief: as §3
Canis familiaris [9] = assay: sodium excretion collected at 7-24 hr time after oral administration in dog (four animals per dose) at dose 0.39 mg/kg.; type: functional, Canis lupus familiaris; method in brief: as §2
Canis familiaris [10] = assay: Urinary excretion collected at 1-24 hr time after oral administration in dog (four animals per dose) at dose 6.25 mg/kg.; type: functional, Canis lupus familiaris, Urine; method in brief: as §2
Canis familiaris [11] = assay: sodium excretion collected at 7-24 hr time after oral administration in dog (four animals per dose) at dose 1.56 mg/kg.; type: functional, Canis lupus familiaris; method in brief: as §2
Canis familiaris [12] = assay: Urinary excretion collected at 1-6 hr time after oral administration in dog (four animals per dose) at dose 6.25 mg/kg.; type: functional, Canis lupus familiaris, Urine; method in brief: as §2
Canis familiaris [13] = assay: Urinary excretion collected at 7-24 hr time after oral administration in dog (four animals per dose) at dose 0.39 mg/kg.; type: functional, Canis lupus familiaris, Urine; method in brief: as §2
Canis familiaris [14] = assay: Saluretic activity in the dog measured as concentration of K+ in urinary excretion (2 animals/dose) at (dose 12.5 mg/Kg, perorally); type: functional, Canis lupus familiaris, Urine; method in brief: as §1
Canis familiaris [15] = assay: Urinary excretion collected at 7-24 hr time after oral administration in dog (four animals per dose) at dose 6.25 mg/kg.; type: functional, Canis lupus familiaris, Urine; method in brief: as §2
Rattus norvegicus [16] = organism: Rattus norvegicus; assay: Effect on Urine flow in rats in comparison to furosemide activity
Canis familiaris [17] = assay: sodium excretion collected at 1-6 hr time after oral administration in dog (four animals per dose) at dose 0.39 mg/kg.; type: functional, Canis lupus familiaris; method in brief: as §2
Canis familiaris [18] = assay: Saluretic activity in the dog measured as concentration of Cl - in urinary excretion (2 animals/dose) at (dose 12.5 mg/Kg, perorally); type: functional, Canis lupus familiaris, Urine
Method in brief: (§4)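 Male beagles trained to the procedures, food withdrawn 24 h before, tap water ad libitum. Bladder emptied by catheter, then 20 mL/kg tap water by stomach tube, plus 4 mL/kg orally at each hourly catheterization up to 8 h. The first 2 h of urine served as control. Compound given orally after the second catheterization. Urine from 1–6 h post-dose pooled; Na⁺ and K⁺ by flame photometry, Cl⁻ argentometrically, in mequiv/kg.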

Canis familiaris [19] = assay: urinary excretion collected at 7-24 hr time after oral administration in dog (four animals per dose) dosed at 0.05 mg/kg.; type: functional, Canis lupus familiaris, Urine
Canis familiaris [20] = assay: sodium excretion collected at 7-24 hr time after oral administration in dog (four animals per dose) dosed at 0.39 mg/kg.; type: functional, Canis lupus familiaris
Method in brief: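 Trained male beagles, food withdrawn 24 h beforehand with tap water ad libitum. Bladder emptied by catheter, then 20 mL/kg tap water by stomach tube. Catheterized hourly (up to 8 h) with 4 mL/kg water orally each time. First 2 h of urine served as control. Compound given orally after second catheterization. Na⁺ measured flame-photometrically, in mequiv/kg.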

Canis familiaris [21] = assay: urinary excretion collected at 1-6 hr time after oral administration in dog (four animals per dose) dosed at 0.05 mg/kg.; type: functional, Canis lupus familiaris, Urine
Method in brief: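 Trained male beagles, four per dose, fasted 24 h with tap water ad libitum. The bladder was emptied by catheter, then 20 mL/kg tap water was given by stomach tube. Dogs were catheterized hourly with 4 mL/kg water orally each time, and the first 2 h served as control. Compound was given orally after the second catheterization. Urine volume and flame-photometric Na⁺ were measured over 1-6, 7-24 and 1-24 h.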

Canis familiaris [22] = assay: Diuretic activity in the dog (2 animals/dose) at (dose 0.025 mg/Kg), when administered perorally; type: functional, Canis lupus familiaris, Urine; method in brief: as §3
Canis familiaris [23] = assay: sodium excretion collected at 1-6 hr time after oral administration in dog (four animals per dose) dosed at 3.12 mg/kg.; type: functional, Canis lupus familiaris; method in brief: as §2
Canis familiaris [24] = assay: urinary excretion collected at 1-24 hr time after oral administration in dog (four animals per dose) dosed at 0.39 mg/kg.
Canis familiaris [25] = assay: urinary excretion collected at 7-24 hr time after oral administration in dog (four animals per dose) dosed at 3.12 mg/kg.; type: functional, Canis lupus familiaris, Urine
Canis familiaris [26] = assay: Saluretic activity in the dog measured as concentration of K+ in urinary excretion (2 animals/dose) at (dose 0.025 mg/Kg, perorally); type: functional, Canis lupus familiaris, Urine; method in brief: as §4
Canis familiaris [27] = assay: sodium excretion collected at 1-24 hr time after oral administration in dog (four animals per dose) dosed at 3.12 mg/kg.; type: functional, Canis lupus familiaris; method in brief: as §2
Canis familiaris [28] = assay: Saluretic activity in the dog measured as concentration of Cl - in urinary excretion (2 animals/dose) at (dose 0.025 mg/Kg, perorally); type: functional, Canis lupus familiaris, Urine; method in brief: as §4
Canis familiaris [29] = assay: sodium excretion collected at 1-24 hr time after oral administration in dog (four animals per dose) dosed at 0.05 mg/kg.; type: functional, Canis lupus familiaris; method in brief: as §2
[30] = It is the ratio, measured as saluretic activity in the dog as concentration of Cl- in urinary excretion (dose 1.56 mg/Kg, po) to that of (Na+)+(K+); type: functional, Urine; method in brief: as §3
Canis familiaris [31] = assay: sodium excretion collected at 1-6 h time after oral administration in dog (four animals per dose) dosed at 0.05 mg/kg.; type: functional, Canis lupus familiaris; method in brief: as §2

## NS(=O)(=O)c1cc(S(=O)(=O)[O-])c(NCc2ccco2)cc1Oc1ccccc1.[Na+]
Canis familiaris [1]
  Saluretic activity: 0.18 m equiv 5hr-1 kg-1
Canis familiaris [2]
  Na+ excretion: 5.4 mequiv kg-1
[3]
  Ratio: 0.95
Canis familiaris [4]
  Na+ excretion: 8.55 mequiv kg-1
Canis familiaris [5]
  Na+ excretion: 6.52 mequiv kg-1
[6]
  Ratio: 1.1
Rattus norvegicus [7]
  Ratio: 7.66
[8]
  Ratio: 4.9
Canis familiaris [9]
  Na+ excretion: 0.47 mequiv kg-1
Canis familiaris [10]
  Urinary excretion: 111.1 mL/kg
Canis familiaris [11]
  Na+ excretion: 0.48 mequiv kg-1
Canis familiaris [12]
  Urinary excretion: 75.4 mL/kg
Canis familiaris [13]
  Urinary excretion: 9.3 mL/kg
Canis familiaris [14]
  Saldiuretic activity: 1.17 m equiv 6hr-1 kg-1
Canis familiaris [15]
  Urinary excretion: 38.3 mL/kg
Rattus norvegicus [16]
  Volume: 0.0545 L/h/kg
Canis familiaris [17]
  Na+ excretion: 1.57 mequiv kg-1
Canis familiaris [18]
  Saldiuretic activity: 7.13 m equiv 6hr-1 kg-1

## CN(c1ccccc1)c1cc(NCc2ccco2)c(S(=O)(=O)[O-])cc1S(N)(=O)=O.[Na+]
Canis familiaris [19]
  Urinary excretion: 10.1 mL/kg
Canis familiaris [20]
  Na+ excretion: 0.55 mequiv kg-1
Canis familiaris [21]
  Urinary excretion: 40.5 mL/kg
Canis familiaris [22]
  Diuretic activity: 33.3 ml kg-1 6hr-1
Canis familiaris [23]
  Na+ excretion: 4.39 mequiv kg-1
Canis familiaris [24]
  Urinary excretion: 95.7 mL/kg
Canis familiaris [25]
  Urinary excretion: 40.8 mL/kg
Canis familiaris [26]
  Saluretic activity: 0.2 m equiv 6hr-1 kg-1
Canis familiaris [27]
  Na+ excretion: 6.48 mequiv kg-1
Canis familiaris [28]
  Saldiuretic activity: 0.75 mequiv kg-1 6hr-1
Canis familiaris [29]
  Na+ excretion: 1.51 mequiv kg-1
[30]
  Ratio: 1
Canis familiaris [31]
  Na+ excretion: 1.29 mequiv kg-1
